In ChEMBL document CHEMBL3627681, “Synthesis and biological evaluation of 1,3-diaryl pyrazole derivatives as potential antibacterial and anti-inflammatory agents” (2015):

What follows are compounds tested on Staphylococcus aureus (assay: Antibacterial activity against Staphylococcus aureus 209 after 24 hrs by two-fold serial dilution method). Conditions: Staphylococcus aureus, 209, 24 h.
Format: functional
Outline: (§1)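 Broth microdilution in Mueller-Hinton broth. Bacteria grown to mid-log phase, diluted 1000-fold, and inoculated at 10⁵ CFU/mL. Test compounds in DMSO, final DMSO not above 0.05%, final concentrations 64-0.5 µg/mL. Incubation 24 h at 37 °C, growth read as absorbance at 650 nm. MIC taken as the lowest concentration giving complete growth inhibition. Run three times.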

Q: Which MIC does the source give for `O=C(N/N=C/c1cn(-c2ccc([N+](=O)[O-])cc2[N+](=O)[O-])nc1-c1cccc(Cl)c1)c1ccco1` here?
A: The MIC was greater than 64 µg/mL.

Q: Which MIC does the source give for `O=C(N/N=C/c1cn(-c2ccc([N+](=O)[O-])cc2[N+](=O)[O-])nc1-c1ccccc1F)c1ccco1` here?
A: The MIC was greater than 64 µg/mL.

What follows are compounds tested on Staphylococcus aureus (assay: Antibacterial activity against Staphylococcus aureus 503 after 24 hrs by two-fold serial dilution method). Conditions: Staphylococcus aureus, 503, 24 h.
Format: functional
Outline: as §1

Q: Which MIC does the source give for `O=C(N/N=C/c1cn(-c2ccc([N+](=O)[O-])cc2[N+](=O)[O-])nc1-c1cccc(Cl)c1)c1ccco1` here?
A: Its MIC is greater than 64 µg/mL.

Q: With `O=C(N/N=C/c1cn(-c2ccc([N+](=O)[O-])cc2[N+](=O)[O-])nc1-c1ccccc1F)c1ccco1` as the compound, how does the MIC read?
A: Its MIC is greater than 64 µg/mL.

Each compound was assayed on Candida albicans (assay: Antifungal activity against Candida albicans 7535 by two-fold serial dilution method). Conditions: not given.
Format: functional

Q: For `O=C(N/N=C/c1cn(-c2ccc([N+](=O)[O-])cc2[N+](=O)[O-])nc1-c1cccc(Cl)c1)c1ccco1`, which MIC is on record?
A: Its MIC is greater than 64 µg/mL.

Q: `O=C(N/N=C/c1cn(-c2ccc([N+](=O)[O-])cc2[N+](=O)[O-])nc1-c1ccccc1F)c1ccco1` was tested. Which MIC did it give?
A: The MIC was greater than 64 µg/mL.

Each compound was assayed on Escherichia coli (assay: Antibacterial activity against Escherichia coli KCTC 1924 after 24 hrs by two-fold serial dilution method). Conditions: KCTC 1924, 24 h.
Format: functional
Outline: (§2)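 Broth microdilution in Mueller-Hinton broth over final concentrations of 64–0.5. Bacteria were grown to mid-log phase and diluted 1000-fold, then inoculated at 10⁵ CFU/mL. Compounds were dissolved in DMSO, with final DMSO at most 0.05%. Plates were incubated 24 h at 37 °C and growth read as absorbance at 650 nm. MIC is the concentration giving complete growth inhibition. Three independent runs.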

Q: `O=C(N/N=C/c1cn(-c2ccc([N+](=O)[O-])cc2[N+](=O)[O-])nc1-c1cccc(Cl)c1)c1ccco1` was tested. Which MIC did it give?
A: The MIC was greater than 64 µg/mL.

Q: With `O=C(N/N=C/c1cn(-c2ccc([N+](=O)[O-])cc2[N+](=O)[O-])nc1-c1ccccc1F)c1ccco1` as the compound, how does the MIC read?
A: Its MIC is greater than 64 µg/mL.

These compounds were tested on Staphylococcus aureus (assay: Antibacterial activity against methicillin-resistant Staphylococcus aureus CCARM 3506 after 24 hrs by two-fold serial dilution method). Conditions: CCARM 3506, 24 h.
Format: functional
Outline: as §1

Q: `O=C(N/N=C/c1cn(-c2ccc([N+](=O)[O-])cc2[N+](=O)[O-])nc1-c1cccc(Cl)c1)c1ccco1` was tested. Which MIC did it give?
A: Its MIC is greater than 64 µg/mL.

Q: `O=C(N/N=C/c1cn(-c2ccc([N+](=O)[O-])cc2[N+](=O)[O-])nc1-c1ccccc1F)c1ccco1` was tested. Which MIC did it give?
A: The MIC was greater than 64 µg/mL.

The compounds below were run on Staphylococcus aureus (assay: Antibacterial activity against quinolone-resistant Staphylococcus aureus CCARM 3519 after 24 hrs by two-fold serial dilution method). Conditions: CCARM 3519, 24 h.
Format: functional
Outline: as §1

Q: For `O=C(N/N=C/c1cn(-c2ccc([N+](=O)[O-])cc2[N+](=O)[O-])nc1-c1cccc(Cl)c1)c1ccco1`, which MIC is on record?
A: The MIC was greater than 64 µg/mL.

Q: How did the MIC turn out when `O=C(N/N=C/c1cn(-c2ccc([N+](=O)[O-])cc2[N+](=O)[O-])nc1-c1ccccc1F)c1ccco1` was run?
A: The MIC was greater than 64 µg/mL.

These compounds were tested on Staphylococcus aureus (assay: Antibacterial activity against methicillin-resistant Staphylococcus aureus CCARM 3167 after 24 hrs by two-fold serial dilution method). Conditions: CCARM 3167, 24 h.
Format: functional
Outline: as §1

Q: How did the MIC turn out when `O=C(N/N=C/c1cn(-c2ccc([N+](=O)[O-])cc2[N+](=O)[O-])nc1-c1cccc(Cl)c1)c1ccco1` was run?
A: The MIC was greater than 64 µg/mL.

Q: Which MIC does the source give for `O=C(N/N=C/c1cn(-c2ccc([N+](=O)[O-])cc2[N+](=O)[O-])nc1-c1ccccc1F)c1ccco1` here?
A: Its MIC is greater than 64 µg/mL.

What follows are compounds tested on Pseudomonas aeruginosa (assay: Antibacterial activity against Pseudomonas aeruginosa 2004 after 24 hrs by two-fold serial dilution method). Conditions: Pseudomonas aeruginosa, 2004, 24 h.
Format: functional
Outline: as §2

Q: With `O=C(N/N=C/c1cn(-c2ccc([N+](=O)[O-])cc2[N+](=O)[O-])nc1-c1cccc(Cl)c1)c1ccco1` as the compound, how does the MIC read?
A: The MIC was greater than 64 µg/mL.

Q: How did the MIC turn out when `O=C(N/N=C/c1cn(-c2ccc([N+](=O)[O-])cc2[N+](=O)[O-])nc1-c1ccccc1F)c1ccco1` was run?
A: Its MIC is greater than 64 µg/mL.

These compounds were tested on Salmonella typhimurium (assay: Antibacterial activity against Salmonella typhimurium 2421 after 24 hrs by two-fold serial dilution method). Conditions: Salmonella enterica, 2421, 24 h.
Format: functional, Salmonella enterica subsp. enterica serovar Typhimurium
Outline: as §2

Q: How did the MIC turn out when `O=C(N/N=C/c1cn(-c2ccc([N+](=O)[O-])cc2[N+](=O)[O-])nc1-c1cccc(Cl)c1)c1ccco1` was run?
A: The MIC was greater than 64 µg/mL.

Q: How did the MIC turn out when `O=C(N/N=C/c1cn(-c2ccc([N+](=O)[O-])cc2[N+](=O)[O-])nc1-c1ccccc1F)c1ccco1` was run?
A: Its MIC is greater than 64 µg/mL.

What follows are compounds tested on Staphylococcus aureus (assay: Antibacterial activity against quinolone-resistant Staphylococcus aureus CCARM 3505 after 24 hrs by two-fold serial dilution method). Conditions: CCARM 3505, 24 h.
Format: functional
Outline: as §1

Q: `O=C(N/N=C/c1cn(-c2ccc([N+](=O)[O-])cc2[N+](=O)[O-])nc1-c1cccc(Cl)c1)c1ccco1` was tested. Which MIC did it give?
A: The MIC was greater than 64 µg/mL.

Q: Which MIC does the source give for `O=C(N/N=C/c1cn(-c2ccc([N+](=O)[O-])cc2[N+](=O)[O-])nc1-c1ccccc1F)c1ccco1` here?
A: The MIC was greater than 64 µg/mL.

These compounds were tested on Pseudomonas aeruginosa (assay: Antibacterial activity against Pseudomonas aeruginosa 2742 after 24 hrs by two-fold serial dilution method). Conditions: Pseudomonas aeruginosa, 2742, 24 h.
Format: functional
Outline: as §2

Q: With `O=C(N/N=C/c1cn(-c2ccc([N+](=O)[O-])cc2[N+](=O)[O-])nc1-c1cccc(Cl)c1)c1ccco1` as the compound, how does the MIC read?
A: The MIC was greater than 64 µg/mL.

Q: `O=C(N/N=C/c1cn(-c2ccc([N+](=O)[O-])cc2[N+](=O)[O-])nc1-c1ccccc1F)c1ccco1` was tested. Which MIC did it give?
A: The MIC was greater than 64 µg/mL.

These compounds were tested on Mus musculus (assay: Antiinflammatory activity in mouse assessed as inhibition of xylene-induced ear edema at 50 mg/kg, ip administered 30 mins before xylene challenge relative to control). Conditions: not given.
Format: functional
Outline: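 Mice received compound freshly dissolved in DMSO, 50 mg/kg ip at 0.05 mL/20 g body weight; vehicle controls got DMSO alone. After 30 min, 20 µL xylene was applied to the right ear. After a further 30 min, 7 mm plugs were cut from treated and untreated ears and edema taken as their weight difference. Result is % edema reduction versus vehicle controls.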

Q: For `O=C(N/N=C/c1cn(-c2ccc([N+](=O)[O-])cc2[N+](=O)[O-])nc1-c1cccc(Cl)c1)c1ccco1`, which inhibition in vivo at 50 mg/kg is on record?
A: The inhibition in vivo at 50 mg/kg was 26.2%.

Q: How did the inhibition in vivo at 50 mg/kg turn out when `O=C(N/N=C/c1cn(-c2ccc([N+](=O)[O-])cc2[N+](=O)[O-])nc1-c1ccccc1F)c1ccco1` was run?
A: The inhibition in vivo at 50 mg/kg was 28%.

What follows are compounds tested on Streptococcus mutans (assay: Antibacterial activity against Streptococcus mutans 3065 after 24 hrs by two-fold serial dilution method). Conditions: Streptococcus mutans, 3065, 24 h.
Format: functional
Outline: as §2

Q: With `O=C(N/N=C/c1cn(-c2ccc([N+](=O)[O-])cc2[N+](=O)[O-])nc1-c1cccc(Cl)c1)c1ccco1` as the compound, how does the MIC read?
A: The MIC was greater than 64 µg/mL.

Q: How did the MIC turn out when `O=C(N/N=C/c1cn(-c2ccc([N+](=O)[O-])cc2[N+](=O)[O-])nc1-c1ccccc1F)c1ccco1` was run?
A: The MIC was greater than 64 µg/mL.

These compounds were tested on Staphylococcus aureus (assay: Antibacterial activity against Staphylococcus aureus RN4220 after 24 hrs by two-fold serial dilution method). Conditions: RN4220, 24 h.
Format: functional
Outline: as §1

Q: For `O=C(N/N=C/c1cn(-c2ccc([N+](=O)[O-])cc2[N+](=O)[O-])nc1-c1cccc(Cl)c1)c1ccco1`, which MIC is on record?
A: Its MIC is greater than 64 µg/mL.

Q: For `O=C(N/N=C/c1cn(-c2ccc([N+](=O)[O-])cc2[N+](=O)[O-])nc1-c1ccccc1F)c1ccco1`, which MIC is on record?
A: The MIC was greater than 64 µg/mL.

These compounds were tested on Escherichia coli (assay: Antibacterial activity against Escherichia coli CCARM 1356 after 24 hrs by two-fold serial dilution method). Conditions: CCARM 1356, 24 h.
Format: functional
Outline: as §2

Q: With `O=C(N/N=C/c1cn(-c2ccc([N+](=O)[O-])cc2[N+](=O)[O-])nc1-c1cccc(Cl)c1)c1ccco1` as the compound, how does the MIC read?
A: The MIC was greater than 64 µg/mL.

Q: With `O=C(N/N=C/c1cn(-c2ccc([N+](=O)[O-])cc2[N+](=O)[O-])nc1-c1ccccc1F)c1ccco1` as the compound, how does the MIC read?
A: The MIC was greater than 64 µg/mL.
